What was measured:
Type in all cases: functional
Acinetobacter sp. = test: Antibacterial activity against Acinetobacter spp. by broth microdilution method
Outline: (§1)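 MICs were determined by CLSI broth microdilution against clinical isolate panels that included aminoglycoside-resistant isolates. […] MIC90 was derived per group and not calculated when n was <10. Imipenem, ceftobiprole, ciprofloxacin and tigecycline MICs were also determined for the resistant isolates.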

Proteus mirabilis = test: Antibacterial activity against Proteus mirabilis by broth microdilution method; outline: as §1
Escherichia coli [1] = test: Antibacterial activity against Escherichia coli by broth microdilution method; outline: as §1
Enterobacter sp. = test: Antibacterial activity against Enterobacter spp. by broth microdilution method; outline: as §1
Staphylococcus sp. = test: Antibacterial activity against Staphylococcus spp. by broth microdilution method; outline: as §1
Citrobacter = test: Antibacterial activity against Citrobacter spp. by broth microdilution method; outline: as §1
Serratia sp. = test: Antibacterial activity against Serratia spp. by broth microdilution method; outline: as §1
[2] = Antibacterial activity against indole positive Proteae by broth microdilution method; outline: as §1
Klebsiella sp. = test: Antibacterial activity against Klebsiella spp. by broth microdilution method; outline: as §1
Pseudomonas aeruginosa [3] = test: Antibacterial activity against Pseudomonas aeruginosa by broth microdilution method; outline: as §1
Escherichia coli [4] = test: Antibacterial activity against aminoglycoside-resistant Escherichia coli expressing ANT(6')-1 by broth microdilution method
Outline: (§2)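 Clinical aminoglycoside-resistant isolates were each carrying a single aminoglycoside-modifying enzyme. […] MICs were determined by CLSI broth microdilution.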

Escherichia coli [5] = test: Antibacterial activity against Escherichia coli ATCC 25922 by broth microdilution method
Outline: (§3)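 MICs were measured by broth microdilution following CLSI guidance. The strains formed a 25-strain screening panel with diverse aminoglycoside resistance mechanisms. The panel included Gram-negative and S. aureus strains carrying key aminoglycoside-modifying enzymes, strains with altered permeability or efflux, and an armA ribosomal methyltransferase strain.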

Pseudomonas aeruginosa [6] = test: Antibacterial activity against efflux pump deficient Pseudomonas aeruginosa by broth microdilution method
Pseudomonas aeruginosa [7] = test: Antibacterial activity against wild type Pseudomonas aeruginosa expressing efflux pump by broth microdilution method
Outline: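 MIC was determined by CLSI broth microdilution, read in μg/ml. The strain came from a 25-strain screening panel with diverse aminoglycoside resistance mechanisms. The panel included strains with changes in permeability or efflux, key aminoglycoside-modifying enzymes and an armA methyltransferase strain.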

Pseudomonas aeruginosa [8] = test: Antibacterial activity against Pseudomonas aeruginosa expressing AAC(3)-1 by broth microdilution method
Klebsiella oxytoca [9] = test: Antibacterial activity against aminoglycoside-resistant Klebsiella oxytoca expressing AAC(6')-1 by broth microdilution method; outline: as §2
Pseudomonas aeruginosa [10] = test: Antibacterial activity against Pseudomonas aeruginosa expressing AAC(6')-2 by broth microdilution method
Pseudomonas aeruginosa [11] = test: Antibacterial activity against Pseudomonas aeruginosa expressing ANT(4')-2 by broth microdilution method; outline: as §3
Enterobacter cloacae [12] = test: Antibacterial activity against aminoglycoside-resistant Enterobacter cloacae expressing AAC(6')-1 by broth microdilution method; outline: as §2
Acinetobacter = test: Antibacterial activity against aminoglycoside-resistant Acinetobacter spp. expressing APH(3')-6 by broth microdilution method; outline: as §2
[13] = tested on: Staphylococcus epidermidis; test: Antibacterial activity against aminoglycoside-resistant Staphylococcus epidermidis expressing APH(3')-3 by broth microdilution method
Citrobacter freundii [14] = test: Antibacterial activity against aminoglycoside-resistant Citrobacter freundii expressing AAC(6')-1 by broth microdilution method; outline: as §2
Serratia liquefaciens = test: Antibacterial activity against aminoglycoside-resistant Serratia liquefaciens expressing AAC(3)-2 by broth microdilution method; outline: as §2
[15] = tested on: Acinetobacter calcoaceticus; test: Antibacterial activity against aminoglycoside-resistant Acinetobacter calcoaceticus expressing AAC(6')-1 by broth microdilution method; outline: as §2
Klebsiella aerogenes [16] = test: Antibacterial activity against aminoglycoside-resistant Enterobacter aerogenes expressing AAC(6')-1 by broth microdilution method; outline: as §2
Pseudomonas aeruginosa [17] = test: Antibacterial activity against Pseudomonas aeruginosa ATCC 27853 by broth microdilution method
Serratia marcescens [18] = test: Antibacterial activity against aminoglycoside-resistant Serratia marcescens expressing ANT(2''), AAC(6') by broth microdilution method; outline: as §3
Serratia marcescens [19] = test: Antibacterial activity against aminoglycoside-resistant Serratia marcescens expressing AAC(6')-1 by broth microdilution method; outline: as §2
Acinetobacter baumannii [20] = test: Antibacterial activity against aminoglycoside-resistant Acinetobacter baumannii expressing APH(3')-6 by broth microdilution method; outline: as §2
[21] = tested on: Staphylococcus epidermidis; test: Antibacterial activity against aminoglycoside-resistant Staphylococcus epidermidis expressing ANT(4',4'')-2 by broth microdilution method; outline: as §2
Klebsiella oxytoca [22] = test: Antibacterial activity against aminoglycoside-resistant Klebsiella oxytoca expressing AAC(3)-2 by broth microdilution method; outline: as §2
Klebsiella pneumoniae [23] = test: Antibacterial activity against Klebsiella pneumoniae ATCC 10031 by broth microdilution method; outline: as §3
Acinetobacter baumannii [24] = test: Antibacterial activity against Acinetobacter baumannii ATCC 19606 by broth microdilution method; conditions: ATCC 19606 = CIP 70.34 = JCM 6841; outline: as §3
Pseudomonas aeruginosa [25] = test: Antibacterial activity against aminoglycoside-resistant Pseudomonas aeruginosa expressing AAC(6')-2 by broth microdilution method; outline: as §2
Acinetobacter baumannii [26] = test: Antibacterial activity against aminoglycoside-resistant Acinetobacter baumannii expressing ANT(2'')-1 by broth microdilution method; outline: as §2
Escherichia coli [27] = test: Antibacterial activity against aminoglycoside-resistant Escherichia coli expressing ANT(2'')-1 by broth microdilution method; outline: as §2
[28] = tested on: Staphylococcus epidermidis; test: Antibacterial activity against aminoglycoside-resistant Staphylococcus epidermidis expressing APH(2'') + AAC(6')-1 by broth microdilution method; outline: as §2
Enterobacter cloacae [29] = test: Antibacterial activity against aminoglycoside-resistant Enterobacter cloacae expressing AAC(3)-2 by broth microdilution method; outline: as §2
Citrobacter freundii [30] = test: Antibacterial activity against aminoglycoside-resistant Citrobacter freundii expressing AAC(3)-2 by broth microdilution method; outline: as §2
Klebsiella pneumoniae [31] = test: Antibacterial activity against aminoglycoside-resistant Klebsiella pneumoniae expressing AAC(3)-4 by broth microdilution method; outline: as §2
Klebsiella pneumoniae [32] = test: Antibacterial activity against aminoglycoside-resistant Klebsiella pneumoniae expressing AAC(6')-1 by broth microdilution method; outline: as §2
Escherichia coli [33] = test: Antibacterial activity against aminoglycoside-resistant Escherichia coli expressing ANT(3)-2 by broth microdilution method; outline: as §2
Klebsiella pneumoniae [34] = test: Antibacterial activity against aminoglycoside-resistant Klebsiella pneumoniae expressing AAC(3)-2 by broth microdilution method; outline: as §2
Pseudomonas aeruginosa [35] = test: Antibacterial activity against aminoglycoside-resistant Pseudomonas aeruginosa expressing ANT(2'')-1 by broth microdilution method; outline: as §2
Staphylococcus aureus [36] = test: Antibacterial activity against aminoglycoside-resistant Staphylococcus aureus expressing ANT(4',4'')-2 by broth microdilution method; outline: as §2
Pseudomonas aeruginosa [37] = test: Antibacterial activity against Pseudomonas aeruginosa expressing mexXY operon by broth microdilution method; outline: as §3
Staphylococcus aureus [38] = test: Antibacterial activity against aminoglycoside-resistant Staphylococcus aureus expressing APH(2'') + AAC(6') by broth microdilution method; outline: as §3
Acinetobacter baumannii [39] = test: Antibacterial activity against aminoglycoside-resistant Acinetobacter baumannii expressing […] by broth microdilution method; outline: as §2
Escherichia coli [40] = test: Antibacterial activity against aminoglycoside-resistant Escherichia coli expressing AAC(6')-1 by broth microdilution method; outline: as §2
Staphylococcus aureus [41] = test: Antibacterial activity against aminoglycoside-resistant Staphylococcus aureus expressing APH(2'') + AAC(6')-1 by broth microdilution method; outline: as §2
Acinetobacter baumannii [42] = test: Antibacterial activity against aminoglycoside-susceptible Acinetobacter baumannii by broth microdilution method
Escherichia coli [43] = test: Antibacterial activity against aminoglycoside-resistant Escherichia coli expressing AAC(3)-4 by broth microdilution method; outline: as §2
Escherichia coli [44] = test: Antibacterial activity against aminoglycoside-resistant Escherichia coli expressing AAC(3)-2 by broth microdilution method; outline: as §2
Klebsiella aerogenes [45] = test: Antibacterial activity against aminoglycoside-resistant Enterobacter aerogenes expressing AAC(3)-2 by broth microdilution method; outline: as §2
Klebsiella pneumoniae [46] = test: Antibacterial activity against aminoglycoside-resistant Klebsiella pneumoniae expressing AAC(3)-1 by broth microdilution method; outline: as §2
Escherichia coli [47] = test: Antibacterial activity against aminoglycoside-resistant Escherichia coli expressing armA methylase by broth microdilution method; outline: as §3
[48] = Serratia sp. (in: enterobacteria)

CN(C)c1cc(NC(=O)CNC(C)(C)C)c(O)c2c1C[C@H]1C[C@H]3[C@H](N(C)C)C(O)=C(C(N)=O)C(=O)[C@@]3(O)C(O)=C1C2=O [TIGECYCLINE]
2 µg/mL: MIC50 (Acinetobacter sp.) | MIC50 (Serratia sp.; [48]) | MIC50 [2] | MIC90 (Klebsiella sp.)
8 µg/mL: MIC90 (Proteus mirabilis)
> 16 µg/mL: MIC90 (Pseudomonas aeruginosa [3])
0.25 µg/mL: MIC50 (Escherichia coli [1]) | MIC50 (Staphylococcus sp.)
0.5 µg/mL: MIC90 (Escherichia coli [1]) | MIC50 (Enterobacter sp.) | MIC90 (Staphylococcus sp.) | MIC50 (Citrobacter)
1 µg/mL: MIC50 (Klebsiella sp.)
16 µg/mL: MIC90 (Acinetobacter sp.) | MIC50 (Pseudomonas aeruginosa [3])
4 µg/mL: MIC50 (Proteus mirabilis) | MIC90 (Enterobacter sp.)

GENTAMICIN
> 64 µg/mL: MIC50 (Acinetobacter sp.) | MIC90 (Acinetobacter sp.) | MIC90 (Proteus mirabilis) | MIC90 (Escherichia coli [1]) | MIC90 (Enterobacter sp.) | MIC90 (Staphylococcus sp.) | MIC50 (Citrobacter) | MIC (Acinetobacter baumannii [26]) | MIC (Escherichia coli [27]) | MIC50 [2] | MIC (Escherichia coli [33]) | MIC90 (Klebsiella sp.) | MIC (Staphylococcus aureus [38]) | MIC50 (Pseudomonas aeruginosa [3]) | MIC90 (Pseudomonas aeruginosa [3]) | MIC (Escherichia coli [47])
50 µg/mL: MIC [28] | MIC (Staphylococcus aureus [41])
8 µg/mL: MIC [15]
16 µg/mL: MIC (Acinetobacter baumannii [24]) | MIC (Klebsiella pneumoniae [31]) | MIC (Acinetobacter baumannii [39]) | MIC (Escherichia coli [43])
62 µg/mL: MIC (Serratia liquefaciens) | MIC (Klebsiella oxytoca [22]) | MIC (Enterobacter cloacae [29]) | MIC (Citrobacter freundii [30]) | MIC (Klebsiella pneumoniae [34]) | MIC (Escherichia coli [44]) | MIC (Klebsiella aerogenes [45])
64 µg/mL: MIC (Pseudomonas aeruginosa [8]) | MIC50 (Escherichia coli [1]) | MIC (Pseudomonas aeruginosa [25]) | MIC50 (Serratia sp.)
2 µg/mL: MIC (Pseudomonas aeruginosa [37])
1 µg/mL: MIC (Escherichia coli [5]) | MIC (Pseudomonas aeruginosa [7]) | MIC (Klebsiella oxytoca [9]) | MIC (Enterobacter cloacae [12]) | MIC (Acinetobacter) | MIC [13] | MIC (Citrobacter freundii [14]) | MIC (Klebsiella aerogenes [16]) | MIC (Pseudomonas aeruginosa [17]) | MIC (Serratia marcescens [19]) | MIC [21] | MIC (Klebsiella pneumoniae [32]) | MIC (Staphylococcus aureus [36]) | MIC (Escherichia coli [40]) | MIC (Acinetobacter baumannii [42])
32 µg/mL: MIC (Pseudomonas aeruginosa [10]) | MIC50 (Proteus mirabilis) | MIC50 (Enterobacter sp.) | MIC50 (Staphylococcus sp.) | MIC50 (Klebsiella sp.) | MIC (Klebsiella pneumoniae [46])
0.125 µg/mL: MIC (Pseudomonas aeruginosa [6]) | MIC (Klebsiella pneumoniae [23])
56 µg/mL: MIC (Pseudomonas aeruginosa [35])
4 µg/mL: MIC (Escherichia coli [4]) | MIC (Pseudomonas aeruginosa [11]) | MIC (Serratia marcescens [18]) | MIC (Acinetobacter baumannii [20])

C[C@@H](O)[C@H]1C(=O)N2C(C(=O)O)=C(SCCNC=N)C[C@H]12 [IMIPENEM ANHYDROUS]
16 µg/mL: MIC90 (Pseudomonas aeruginosa [3])
2 µg/mL: MIC50 (Acinetobacter sp.)
4 µg/mL: MIC50 (Proteus mirabilis) | MIC90 (Enterobacter sp.) | MIC50 (Pseudomonas aeruginosa [3])
> 16 µg/mL: MIC90 (Acinetobacter sp.) | MIC90 (Klebsiella sp.)
8 µg/mL: MIC90 (Proteus mirabilis)
0.5 µg/mL: MIC50 (Citrobacter)
0.125 µg/mL: MIC50 (Escherichia coli [1])
0.25 µg/mL: MIC90 (Escherichia coli [1]) | MIC50 (Klebsiella sp.)
1 µg/mL: MIC50 (Enterobacter sp.) | MIC50 (Serratia sp.; [48]) | MIC50 [2]
